In ChEMBL document CHEMBL4673223, “Synthesis, Biological, and Structural Explorations of New Zwitterionic Derivatives of 14- O-Methyloxymorphone, as Potent μ/δ Opioid Agonists and Peripherally Selective Antinociceptives” (J Med Chem, 2019):
Calls of active or inactive are those of the source. The calls are words filed in the database; no cut-off is given here.

Columns and labels:
[1] = Selectivity index, ratio of Ki for displacement of [3H]U69,593 from kappa opioid receptor in guinea-pig brain membranes to Ki for displacement of [3H]DAMGO from mu opioid receptor in rat brain membranes; type: cell membranes
Procedure, shortened: (§1)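 Guinea-pig brain membranes (0.3–0.5 mg protein) in 50 mM Tris-HCl, pH 7.4, were incubated with 1 nM [3H]U69,593 for 30 min at 30 °C, with 10 μM naloxone defining nonspecific binding. MOR was measured on rat brain membranes with 1 nM [3H]DAMGO for 45 min at 35 °C. Samples were filtered and scintillation counted, and Ki was obtained by Cheng–Prusoff; duplicates, 3–4 experiments.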

Rattus norvegicus = organism: Rattus norvegicus; assay: Selectivity index, ratio of Ki for displacement of [3H][Ile5,6]deltorphin II from delta opioid receptor in rat brain membranes to Ki for displacement of [3H]DAMGO from mu opioid receptor in rat brain membranes; type: cell membranes
Procedure, shortened: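 Rat brain membranes (cerebella removed; 0.3–0.5 mg protein) in 50 mM Tris-HCl, pH 7.4, were incubated 45 min at 35 °C with 1 nM [3H]DAMGO (MOR) or 0.5 nM [3H][Ile5,6]deltorphin II (DOR) plus varied test concentrations. Nonspecific binding was set with 10 μM naloxone. Samples were GF/C filtered, washed and scintillation counted. Ki was obtained by Cheng–Prusoff; duplicates, 3–4 experiments.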

[2] = target: Delta-type opioid receptor (Homo sapiens) (UniProt P41143); assay: Displacement of [3H]diprenorphine from human DOR expressed in CHO cell membranes incubated for 60 mins liquid scintillation counting assay; conditions: Cell membrane, filed as agonist
Sequence of Delta-type opioid receptor (Homo sapiens) (P41143 whole entry): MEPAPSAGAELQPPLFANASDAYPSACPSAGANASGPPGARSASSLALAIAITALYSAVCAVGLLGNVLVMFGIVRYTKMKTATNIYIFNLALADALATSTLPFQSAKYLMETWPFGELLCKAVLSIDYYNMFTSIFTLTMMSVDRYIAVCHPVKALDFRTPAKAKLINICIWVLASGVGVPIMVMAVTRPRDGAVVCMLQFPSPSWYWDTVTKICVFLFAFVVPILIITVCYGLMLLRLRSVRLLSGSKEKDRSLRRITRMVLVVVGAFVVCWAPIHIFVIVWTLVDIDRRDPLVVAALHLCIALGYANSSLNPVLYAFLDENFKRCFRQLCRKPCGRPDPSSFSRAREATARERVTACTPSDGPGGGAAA
Procedure, shortened: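 Membranes from CHO cells expressing human DOR (15–20 μg) in 50 mM Tris-HCl, pH 7.4, were incubated with 0.2 nM [3H]diprenorphine and varied test concentrations for 60 min at 25 °C. Nonspecific binding was set with 1–10 μM unlabeled diprenorphine. Samples were GF/C filtered and scintillation counted.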

[3] = target: Mu-type opioid receptor (Homo sapiens) (UniProt P35372); assay: Agonist activity at human MOR expressed in CHO cell membranes incubated for 60 mins scintillation counting assay relative to DAMGO; conditions: Cell membrane
Sequence of Mu-type opioid receptor (Homo sapiens) (P35372 whole entry): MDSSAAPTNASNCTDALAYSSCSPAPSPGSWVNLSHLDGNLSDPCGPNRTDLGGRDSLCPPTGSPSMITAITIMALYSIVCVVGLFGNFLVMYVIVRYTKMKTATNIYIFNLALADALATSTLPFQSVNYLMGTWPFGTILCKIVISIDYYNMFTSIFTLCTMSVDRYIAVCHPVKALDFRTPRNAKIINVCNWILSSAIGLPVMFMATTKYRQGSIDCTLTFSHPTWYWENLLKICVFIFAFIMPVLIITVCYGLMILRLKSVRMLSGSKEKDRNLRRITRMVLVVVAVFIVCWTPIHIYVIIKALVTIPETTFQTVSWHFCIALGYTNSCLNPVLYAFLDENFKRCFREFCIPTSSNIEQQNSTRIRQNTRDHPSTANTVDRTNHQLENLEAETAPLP
Procedure, shortened: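 CHO-hMOR or CHO-hKOR membranes (5–10 μg) were incubated 60 min at 25 °C in HEPES/MgCl2/NaCl buffer, pH 7.4, with 0.05 nM [35S]GTPγS, 10 μM GDP and varied test concentrations. Nonspecific binding was set with 10 μM GTPγS. Samples were filtered and scintillation counted. % stimulation was taken from concentration–response curves relative to the full agonist (DAMGO for MOR, U69,593 for KOR). Duplicates, 3–4 experiments.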

Mus musculus = assay: Antinociceptive activity in sc dosed CD1 mouse assessed as inhibition of the writhing response after 30 mins post dose by acetic acid-induced writhing assay; type: functional; conditions: 0.5 h
[4] = target: Kappa-type opioid receptor (Cavia porcellus, UniProt P41144); assay: Displacement of [3H]U69,593 from kappa opioid receptor in guinea-pig brain membranes incubated for 30 mins by liquid scintillation counting method; type: cell membranes, Membrane; procedure, shortened: as §1
Sequence of Kappa-type opioid receptor (P41144 whole entry): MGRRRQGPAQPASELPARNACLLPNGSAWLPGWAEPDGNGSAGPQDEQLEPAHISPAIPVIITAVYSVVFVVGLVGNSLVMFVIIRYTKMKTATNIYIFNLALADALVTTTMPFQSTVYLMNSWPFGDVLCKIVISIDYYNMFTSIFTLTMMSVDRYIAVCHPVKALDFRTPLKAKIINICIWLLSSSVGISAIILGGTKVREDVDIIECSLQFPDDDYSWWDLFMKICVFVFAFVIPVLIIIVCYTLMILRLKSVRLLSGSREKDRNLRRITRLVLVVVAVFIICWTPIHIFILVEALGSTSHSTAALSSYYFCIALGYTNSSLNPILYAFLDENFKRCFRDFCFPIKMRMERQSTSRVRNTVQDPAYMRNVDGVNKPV

SMILES | Ratio Ki [1] | Ratio Ki (Rattus norvegicus) | Activity [2] | Activity ([3]; filed as agonist) | Activity ([3]; filed as partial agonist) | ED50 (Mus musculus) | Ki [4]
CO[C@@]12CC[C@H](N[C@H](C(=O)O)C3CCCCC3)[C@@H]3Oc4c(O)ccc5c4[C@@]31CCN(C)[C@@H]2C5 | 144 | 12 | Active | – | – | – | –
CO[C@@]12CCC(N[C@@H](CCC(=O)O)C(=O)O)[C@@H]3Oc4c(O)ccc5c4[C@@]31CCN(C)[C@@H]2C5 (single isomer, unassigned) | 60 | 6.2 | Active | – | – | – | –
CO[C@@]12CC[C@@H](N[C@H](Cc3ccccc3)C(=O)O)[C@@H]3Oc4c(O)ccc5c4[C@@]31CCN(C)[C@@H]2C5 | 109 | 0.9 | Active | 78% | – | – | –
CO[C@@]12CC[C@H](NCC(=O)O)[C@@H]3Oc4c(O)ccc5c4[C@@]31CCN(C)[C@@H]2C5 | – | – | Active | – | – | – | –
CO[C@@]12CCC(=O)[C@@H]3Oc4c(O)ccc5c4[C@@]31CCN(C)[C@@H]2C5 | – | – | Active | – | – | – | –
CO[C@@]12CC[C@@H](N[C@H](C(=O)N[C@@H](Cc3ccc(O)cc3)C(=O)O)C(C)C)[C@@H]3Oc4c(O)ccc5c4[C@@]31CCN(C)[C@@H]2C5 | – | 3.1 | Active | – | 73% | – | –
CO[C@@]12CC[C@H](N[C@@H](C(=O)O)C(C)C)[C@@H]3Oc4c(O)ccc5c4[C@@]31CCN(C)[C@@H]2C5 | 119 | 1.1 | Active | – | – | – | –
CO[C@@]12CC[C@H](N[C@@H](CO)C(=O)O)[C@@H]3Oc4c(O)ccc5c4[C@@]31CCN(C)[C@@H]2C5 | 89 | 2.4 | Active | – | – | – | –
CO[C@@]12CC[C@H](N[C@H](C(=O)O)C(C)C)[C@@H]3Oc4c(O)ccc5c4[C@@]31CCN(C)[C@@H]2C5 | 103 | 1.2 | Active | – | – | – | –
CO[C@@]12CC[C@@H](N[C@@H](CO)C(=O)O)[C@@H]3Oc4c(O)ccc5c4[C@@]31CCN(C)[C@@H]2C5 | 71 | 2.5 | Active | – | – | – | –
CO[C@@]12CC[C@H](N[C@@H](Cc3ccc(O)cc3)C(=O)O)[C@@H]3Oc4c(O)ccc5c4[C@@]31CCN(C)[C@@H]2C5 | 48 | 2.6 | Active | – | – | 0.0146 mg/kg | –
CO[C@@]12CC[C@@H](N[C@@H](C(=O)O)C(C)C)[C@@H]3Oc4c(O)ccc5c4[C@@]31CCN(C)[C@@H]2C5 | 156 | 1.6 | Active | – | – | 0.014 mg/kg | –
CO[C@@]12CC[C@H](N[C@@H](CC(N)=O)C(=O)O)[C@@H]3Oc4c(O)ccc5c4[C@@]31CCN(C)[C@@H]2C5 | 63 | 2.9 | Active | – | – | 0.0152 mg/kg | –
CN1CC[C@]23c4c5ccc(O)c4O[C@H]2[C@@H](O)C=C[C@H]3[C@H]1C5 [MORPHINE] | – | – | – | – | – | 0.437 mg/kg | –
CO[C@@]12CC[C@H](NCCCC(=O)O)[C@@H]3Oc4c(O)ccc5c4[C@@]31CCN(C)[C@@H]2C5 | 59 | 16 | Active | – | – | – | –
CO[C@@]12CC[C@H](N[C@@H](CC(=O)O)C(=O)O)[C@@H]3Oc4c(O)ccc5c4[C@@]31CCN(C)[C@@H]2C5 | 37 | 11 | Active | – | – | – | –
CO[C@@]12CC[C@@H](N[C@@H](CCC(=O)O)C(=O)O)[C@@H]3Oc4c(O)ccc5c4[C@@]31CCN(C)[C@@H]2C5 | 108 | 0.7 | Active | – | – | – | –
CC[C@H](N[C@H]1CC[C@@]2(OC)[C@H]3Cc4ccc(O)c5c4[C@@]2(CCN3C)[C@H]1O5)C(=O)O | 189 | – | Active | – | – | 0.0175 mg/kg | –

SMILES | Ratio Ki [1] | Ratio Ki (Rattus norvegicus) | Activity [2] | Activity ([3]; filed as agonist) | Activity ([3]; filed as partial agonist) | ED50 (Mus musculus) | Ki [4]
CO[C@@]12CC[C@H](N[C@H](C(=O)N[C@@H](Cc3ccc(O)cc3)C(=O)O)C(C)C)[C@@H]3Oc4c(O)ccc5c4[C@@]31CCN(C)[C@@H]2C5 | 84 | 1.5 | Active | – | 84% | – | –
CO[C@@]12CC[C@@H](N[C@@H](Cc3ccc(O)cc3)C(=O)O)[C@@H]3Oc4c(O)ccc5c4[C@@]31CCN(C)[C@@H]2C5 | 58 | 1.2 | Active | – | – | – | –
CO[C@@]12CC[C@H](N[C@@H](C)C(=O)O)[C@@H]3Oc4c(O)ccc5c4[C@@]31CCN(C)[C@@H]2C5 | – | – | Active | – | – | 0.016 mg/kg | 0.142 µM
CO[C@@]12CC[C@H](N[C@H](C)C(=O)O)[C@@H]3Oc4c(O)ccc5c4[C@@]31CCN(C)[C@@H]2C5 | – | – | Active | – | – | – | –
CO[C@@]12CC[C@@H](N[C@H](C(=O)O)C(C)C)[C@@H]3Oc4c(O)ccc5c4[C@@]31CCN(C)[C@@H]2C5 | 100 | 1.2 | Active | 84% | – | – | –
CO[C@@]12CC[C@@H](NCCC(=O)O)[C@@H]3Oc4c(O)ccc5c4[C@@]31CCN(C)[C@@H]2C5 | 69 | 13 | Active | 78% | – | – | –
CO[C@@]12CC[C@@H](N[C@@H](CC(N)=O)C(=O)O)[C@@H]3Oc4c(O)ccc5c4[C@@]31CCN(C)[C@@H]2C5 | 82 | 1.8 | Active | – | – | – | –
CO[C@@]12CC[C@H](N[C@@H](Cc3c[nH]c4ccccc34)C(=O)O)[C@@H]3Oc4c(O)ccc5c4[C@@]31CCN(C)[C@@H]2C5 | 70 | 2.8 | Active | – | – | – | –
CO[C@@]12CC[C@@H](N[C@H](C)C(=O)O)[C@@H]3Oc4c(O)ccc5c4[C@@]31CCN(C)[C@@H]2C5 | – | – | Active | – | – | – | –
CO[C@@]12CC[C@H](N[C@H](Cc3ccccc3)C(=O)O)[C@@H]3Oc4c(O)ccc5c4[C@@]31CCN(C)[C@@H]2C5 | 125 | 6 | Active | – | – | 0.0181 mg/kg | –
CO[C@@]12CC[C@H](NCCC(=O)O)[C@@H]3Oc4c(O)ccc5c4[C@@]31CCN(C)[C@@H]2C5 | 140 | 46 | Active | – | – | – | –
CO[C@@]12CC[C@H](N[C@@H](CCCCN)C(=O)O)[C@@H]3Oc4c(O)ccc5c4[C@@]31CCN(C)[C@@H]2C5 | 66 | 6.7 | Active | – | – | – | –
CN1CC[C@]23c4c5ccc(O)c4O[C@H]2[C@H](NCC(=O)O)CC[C@@]3(OCCCc2ccccc2)[C@H]1C5 | – | – | Active | – | – | – | –
CO[C@@]12CC[C@@H](N[C@@H](CC(=O)O)C(=O)O)[C@@H]3Oc4c(O)ccc5c4[C@@]31CCN(C)[C@@H]2C5 | 103 | 6.6 | Active | 74% | – | – | –
CO[C@@]12CC[C@@H](NCCCC(=O)O)[C@@H]3Oc4c(O)ccc5c4[C@@]31CCN(C)[C@@H]2C5 | – | 4.7 | Active | – | – | – | –
CO[C@@]12CC[C@@H](N[C@@H](CCC(N)=O)C(=O)O)[C@@H]3Oc4c(O)ccc5c4[C@@]31CCN(C)[C@@H]2C5 | 117 | 2 | Active | – | – | – | –
CN1CC[C@]23c4c5ccc(O)c4O[C@H]2[C@@H](NCC(=O)O)CC[C@@]3(OCCCc2ccccc2)[C@H]1C5 | – | – | Active | – | – | – | –
CO[C@@]12CC[C@H](N[C@@H](CCC(N)=O)C(=O)O)[C@@H]3Oc4c(O)ccc5c4[C@@]31CCN(C)[C@@H]2C5 | 108 | 1.6 | Active | – | – | – | –
